In ChEMBL document CHEMBL1133762, “Aureobasidins: structure-activity relationships for the inhibition of the human MDR1 P-glycoprotein ABC-transporter” (J Med Chem, 2000):
In brackets after ≈: the same amount, converted by molar mass.

What was measured:
[1] = tested on: Saccharomyces cerevisiae; assay: Minimum growth-inhibitory concentration against Saccharomyces cerevisiae ATCC 9763 by agar dilution method by the suspension of a fungi containing ~5 x 10e (7) cells/mL.; format: functional
How it was run: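 Agar dilution on Sabouraud–dextrose agar plates with graded compound concentrations. A loopful of yeast suspension (about 5 × 10⁷ cells/mL) was streaked on the surface. Plates were incubated at 30 °C for 3 days. MIC is the lowest concentration with no detectable growth.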

[2] = target: ATP-dependent translocase ABCB1 (Homo sapiens, UniProt P08183); assay: Direct comparison of the antifungal activities with the relative Pgp-inhibitory potencies, calculated by comparing ug/mL IC50(or IC20).; format: functional
ATP-dependent translocase ABCB1, sequence (P08183 whole entry): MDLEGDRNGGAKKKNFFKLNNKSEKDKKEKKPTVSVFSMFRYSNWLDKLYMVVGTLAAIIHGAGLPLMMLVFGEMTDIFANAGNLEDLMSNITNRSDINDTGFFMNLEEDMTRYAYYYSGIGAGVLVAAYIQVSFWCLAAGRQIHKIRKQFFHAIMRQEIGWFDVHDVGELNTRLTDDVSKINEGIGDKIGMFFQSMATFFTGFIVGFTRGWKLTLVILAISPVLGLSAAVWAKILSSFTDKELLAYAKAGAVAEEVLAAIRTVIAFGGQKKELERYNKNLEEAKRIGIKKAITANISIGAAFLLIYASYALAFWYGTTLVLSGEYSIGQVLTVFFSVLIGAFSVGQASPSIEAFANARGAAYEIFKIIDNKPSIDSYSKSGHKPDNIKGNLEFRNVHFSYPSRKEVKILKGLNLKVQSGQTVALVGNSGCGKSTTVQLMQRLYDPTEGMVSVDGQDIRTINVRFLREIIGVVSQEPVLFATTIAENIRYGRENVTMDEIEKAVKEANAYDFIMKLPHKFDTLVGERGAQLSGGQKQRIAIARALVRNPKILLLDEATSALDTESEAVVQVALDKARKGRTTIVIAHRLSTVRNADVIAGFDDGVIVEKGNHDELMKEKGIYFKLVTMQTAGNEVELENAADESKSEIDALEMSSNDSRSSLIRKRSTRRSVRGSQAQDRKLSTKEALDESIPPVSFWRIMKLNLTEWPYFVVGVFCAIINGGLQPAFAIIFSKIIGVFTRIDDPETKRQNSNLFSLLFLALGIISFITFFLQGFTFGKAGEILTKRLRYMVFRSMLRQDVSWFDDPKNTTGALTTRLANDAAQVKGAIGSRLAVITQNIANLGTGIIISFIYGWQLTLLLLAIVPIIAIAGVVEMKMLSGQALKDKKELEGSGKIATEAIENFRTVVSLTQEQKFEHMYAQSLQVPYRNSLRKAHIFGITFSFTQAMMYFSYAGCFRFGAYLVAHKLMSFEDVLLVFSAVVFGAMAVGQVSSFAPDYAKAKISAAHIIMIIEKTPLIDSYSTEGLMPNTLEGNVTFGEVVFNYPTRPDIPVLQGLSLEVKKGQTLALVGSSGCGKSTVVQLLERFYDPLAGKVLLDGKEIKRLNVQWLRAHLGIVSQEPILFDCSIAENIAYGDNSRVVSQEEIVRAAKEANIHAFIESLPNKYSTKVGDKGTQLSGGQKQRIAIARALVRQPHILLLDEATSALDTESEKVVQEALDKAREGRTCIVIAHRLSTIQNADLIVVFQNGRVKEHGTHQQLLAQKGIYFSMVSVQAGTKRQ

[3] = target: P-glycoprotein (ABCB1, MDR1) (Homo sapiens, UniProt P08183); assay: Human MDR1 Pgp inhibitory activity by using standard calcein-AM efflux method with the human leukemia CEM cells.; format: cell-based, CCRF-CEM; conditions: probe calcein-AM; for IC50: human, human leukemia CEM cells
P-glycoprotein (ABCB1, MDR1), sequence (P08183 whole entry): as above

[4] = tested on: Saccharomyces cerevisiae; assay: Relative antifungal activity (against Saccharomyces cerevisiae) compared to AbA

**Q.** Which MIC [1] does the source give for `CC[C@@H](C)[C@@H]1NC(=O)[C@@H]2CCCN2C(=O)[C@H]([C@H](O)c2ccccc2)N(C)C(=O)[C@H](Cc2ccccc2)NC(=O)[C@H](C(C)C)N(C)C(=O)[C@@H]([C@@H](C)CC)OC(=O)[C@H](C(C)(C)O)N(C)C(=O)[C@H](CC(C)C)NC(=O)[C@H](C(C)C)N(C)C1=O` here?
**A.** The MIC was 0.8 µg/mL (≈ 0.716 µM).

**Q.** How did the “Pgp AbA/analogue ratio” value [2] turn out when `CC[C@@H](C)[C@@H]1NC(=O)[C@@H]2CCCN2C(=O)[C@H](Cc2ccccc2)N(C)C(=O)[C@H](Cc2ccccc2)NC(=O)[C@H](C(C)C)N(C)C(=O)[C@@H]([C@@H](C)CC)OC(=O)CN(C)C(=O)[C@H](CC(C)C)NC(=O)[C@H](C(C)C)N(C)C1=O` was run?
**A.** The value was 2.7.

**Q.** What about the IC50 [3] of the same molecule?
**A.** Its IC50 is 890 nM.

**Q.** And the IC20 [3]?
**A.** Its IC20 is 310 nM.

**Q.** How did the “Pgp AbA/analogue ratio” value [2] turn out when `CC[C@@H](C)[C@@H]1NC(=O)CCCCCCCNC(=O)[C@H](C(C)C)N(C)C(=O)[C@@H]([C@@H](C)CC)OC(=O)[C@H](C(C)(C)O)N(C)C(=O)[C@H](CC(C)C)NC(=O)[C@H](C(C)C)N(C)C1=O` [listing 1 of 2 here] was run?
**A.** The value was 0.4.

**Q.** What about the “antifungal AbA/analogue ratio” value [4] of the same molecule?
**A.** Its value is less than 0.016.

**Q.** And the IC50 [3]?
**A.** Its IC50 is 7420 nM.

**Q.** What about the IC20 [3] of the same molecule?
**A.** Its IC20 is 2630 nM.

**Q.** What does the source list for `CC[C@@H](C)[C@@H]1NC(=O)[C@@H]2CCCN2C(=O)[C@H](Cc2ccccc2)N(C)C(=O)[C@H](Cc2ccccc2)NC(=O)[C@H](C(C)C)N(C)C(=O)[C@@H]([C@@H](C)CC)OC(=O)C(=C(C)C)N(C)C(=O)[C@H](CC(C)C)NC(=O)[C@H](C(C)C)N(C)C1=O` [listing 1 of 2 here]?
**A.** Pgp AbA/analogue ratio [2]: 12.5; antifungal AbA/analogue ratio [4]: < 0.016; IC50 [3]: 180 nM; IC20 [3]: 60 nM

**Q.** Which results are given for `CC[C@@H](C)[C@@H]1NC(=O)[C@@H]2CCCN2C(=O)[C@H](Cc2ccccc2)N(C)C(=O)[C@H](Cc2ccccc2)NC(=O)[C@H](C(C)C)N(C)C(=O)[C@@H]([C@@H](C)CC)OC(=O)[C@H](C(C)(C)O)N(C)C(=O)[C@H](CC(C)C)NC(=O)C(C(C)C)OC1=O` (stereo partly drawn) [listing 1 of 2 here]?
**A.** Pgp AbA/analogue ratio [2]: 1.4; antifungal AbA/analogue ratio [4]: < 0.016; IC50 [3]: 1660 nM; IC20 [3]: 460 nM

**Q.** What does the source list for `CC[C@H](C)[C@@H]1NC(=O)[C@@H]2CCCN2C(=O)[C@H](Cc2ccccc2)N(C)C(=O)[C@H](Cc2ccccc2)NC(=O)[C@H](C(C)C)N(C)C(=O)[C@@H]([C@@H](C)CC)OC(=O)[C@H](C(C)(C)O)N(C)C(=O)[C@H](CC(C)C)NC(=O)[C@H](C(C)C)N(C)C1=O`?
**A.** IC50 [3]: 2270 nM; IC20 [3]: 680 nM; MIC [1]: 0.4 µg/mL (≈ 0.363 µM)

**Q.** `CC[C@@H](C)[C@@H]1NC(=O)[C@@H]2CCCN2C(=O)[C@H](Cc2ccccc2)N(C)C(=O)[C@H](C2CCCCC2)NC(=O)[C@H](C(C)C)N(C)C(=O)[C@@H]([C@@H](C)CC)OC(=O)[C@H](C(C)(C)O)N(C)C(=O)[C@H](CC(C)C)NC(=O)[C@H](C(C)C)N(C)C1=O` [listing 1 of 2 here] was tested. Which “Pgp AbA/analogue ratio” value [2] did it give?
**A.** The value was 0.5.

**Q.** What about the “antifungal AbA/analogue ratio” value [4] of the same molecule?
**A.** The value was 0.25.

**Q.** What about the IC50 [3] of the same molecule?
**A.** Its IC50 is 5880 nM.

**Q.** What about the IC20 [3] of the same molecule?
**A.** Its IC20 is 1450 nM.

**Q.** What does the source list for `CC[C@@H](C)[C@@H]1NC(=O)[C@@H]2CCCN2C(=O)[C@H]([C@H](O)c2ccccc2)N(C)C(=O)[C@H](Cc2ccccc2)NC(=O)[C@H](C(C)C)N(C)C(=O)[C@@H]([C@@H](C)CC)OC(=O)[C@H](C(C)C)N(C)C(=O)[C@H](CC(C)C)NC(=O)[C@H](C(C)C)N(C)C1=O` [listing 1 of 2 here]?
**A.** Pgp AbA/analogue ratio [2]: 1.7; antifungal AbA/analogue ratio [4]: 0.25; IC50 [3]: 1360 nM; IC20 [3]: 460 nM

**Q.** What does the source list for `CC[C@@H](C)[C@@H]1NC(=O)[C@@H]2CCCN2C(=O)[C@H](Cc2ccccc2)N(C)C(=O)[C@H](Cc2ccccc2)NC(=O)[C@H](C(C)C)N(C)C(=O)[C@@H]([C@@H](C)CC)OC(=O)[C@H]([C@H](C)CO)N(C)C(=O)[C@H](CC(C)C)NC(=O)[C@H](C(C)C)N(C)C1=O` [listing 1 of 2 here]?
**A.** Pgp AbA/analogue ratio [2]: 2.1; antifungal AbA/analogue ratio [4]: 0.06; IC50 [3]: 1090 nM; IC20 [3]: 360 nM

**Q.** Which MIC [1] does the source give for `CC[C@@H](C)[C@@H]1NC(=O)[C@@H]2CCCN2C(=O)[C@H]([C@H](O)c2ccccc2)N(C)C(=O)[C@H](Cc2ccccc2)NC(=O)[C@H](C(C)C)N(C)C(=O)[C@@H]([C@@H](C)CC)OC(=O)[C@H](C(C)C)N(C)C(=O)[C@H](CC(C)C)NC(=O)[C@H](C(C)C)N(C)C1=O` [listing 2 of 2 here] here?
**A.** Its MIC is 1.7 µg/mL (≈ 1.54 µM).

**Q.** With `CC[C@@H](C)[C@@H]1NC(=O)[C@@H]2CCCN2C(=O)[C@H](Cc2ccccc2)N(C)C(=O)[C@H](Cc2ccccc2)NC(=O)[C@H](C(C)C)N(C)C(=O)[C@@H]([C@@H](C)CC)OC(=O)[C@]2(OC2(C)C)N(C)C(=O)[C@H](CC(C)C)NC(=O)[C@H](C(C)C)N(C)C1=O` as the molecule, how does the IC50 [3] read?
**A.** The IC50 was 1550 nM.

**Q.** What about the IC20 [3] of the same molecule?
**A.** The IC20 was 460 nM.

**Q.** With `CC[C@@H](C)[C@@H]1NC(=O)[C@@H]2CCCN2C(=O)[C@H](Cc2ccccc2)N(C)C(=O)[C@H](Cc2ccccc2)NC(=O)[C@H](C(C)C)N(C)C(=O)[C@@H](C(C)C)OC(=O)[C@H](C(C)(C)O)N(C)C(=O)[C@H](CC(C)C)NC(=O)[C@H](C(C)C)N(C)C1=O` as the molecule, how does the MIC [1] read?
**A.** Its MIC is 0.4 µg/mL (≈ 0.368 µM).

**Q.** With `CC[C@@H](C)[C@@H]1NC(=O)[C@@H]2CCCN2C(=O)[C@H](Cc2ccccc2)N(C)C(=O)[C@H](Cc2ccccc2)NC(=O)[C@H](C(C)C)N(C)C(=O)[C@@H]([C@@H](C)CC)OC(=O)C(=C(C)C)N(C)C(=O)[C@H](CC(C)C)NC(=O)[C@H](C(C)C)N(C)C1=O` [listing 2 of 2 here] as the molecule, how does the MIC [1] read?
**A.** The MIC was greater than 25 µg/mL.

**Q.** What does the source list for `CC[C@@H](C)[C@@H]1NC(=O)[C@@H]2CCCN2C(=O)[C@H](Cc2ccccc2)N(C)C(=O)[C@H](Cc2ccccc2)NC(=O)[C@H](C(C)C)N(C)C(=O)[C@@H]([C@@H](C)CC)OC(=O)[C@H](C(C)(C)O)N(C)C(=O)[C@H](CC(C)C)NC(=O)[C@H](C(C)C)NC1=O` [listing 1 of 2 here]?
**A.** Pgp AbA/analogue ratio [2]: 0.3; antifungal AbA/analogue ratio [4]: 0.25; IC50 [3]: 7550 nM; IC20 [3]: 2670 nM

**Q.** With `CC[C@@H](C)[C@@H]1NC(=O)[C@@H]2CCCN2C(=O)[C@H](Cc2ccccc2)N(C)C(=O)[C@H](C2CCCCC2)NC(=O)[C@H](C(C)C)N(C)C(=O)[C@@H]([C@@H](C)CC)OC(=O)[C@H](C(C)(C)O)N(C)C(=O)[C@H](CC(C)C)NC(=O)[C@H](C(C)C)N(C)C1=O` [listing 2 of 2 here] as the molecule, how does the MIC [1] read?
**A.** The MIC was 1.6 µg/mL (≈ 1.46 µM).

**Q.** With `CC[C@@H](C)[C@@H]1NC(=O)[C@@H]2CCCN2C(=O)[C@H](Cc2ccccc2)N(C)C(=O)[C@H](Cc2ccccc2)NC(=O)[C@H](C(C)C)N(C)C(=O)[C@@H]([C@@H](C)CC)OC(=O)[C@H]([C@H](C)CO)N(C)C(=O)[C@H](CC(C)C)NC(=O)[C@H](C(C)C)N(C)C1=O` [listing 2 of 2 here] as the molecule, how does the MIC [1] read?
**A.** Its MIC is 6.3 µg/mL (≈ 5.72 µM).

**Q.** For `CC[C@@H](C)[C@@H]1NC(=O)[C@@H]2CCCN2C(=O)[C@H](Cc2ccccc2)N(C)C(=O)[C@H](Cc2ccccc2)NC(=O)[C@H](C(C)C)N(C)C(=O)[C@@H]([C@@H](C)CC)OC(=O)[C@H](C(C)(C)O)N(C)C(=O)[C@H](CC(C)C)NC(=O)[C@H](C(C)C)NC1=O` [listing 2 of 2 here], which MIC [1] is on record?
**A.** The MIC was 1.6 µg/mL (≈ 1.47 µM).

**Q.** For `CC[C@@H](C)[C@@H]1NC(=O)CCCCCCCNC(=O)[C@H](C(C)C)N(C)C(=O)[C@@H]([C@@H](C)CC)OC(=O)[C@H](C(C)(C)O)N(C)C(=O)[C@H](CC(C)C)NC(=O)[C@H](C(C)C)N(C)C1=O` [listing 2 of 2 here], which MIC [1] is on record?
**A.** Its MIC is greater than 25 µg/mL.

**Q.** For `CC[C@H](C)[C@@H]1NC(=O)[C@@H]2CCCN2C(=O)[C@H](Cc2ccccc2)N(C)C(=O)[C@H](Cc2ccccc2)NC(=O)[C@H](C(C)C)N(C)C(=O)[C@@H]([C@@H](C)CC)OC(=O)[C@@H](C(C)(C)O)N(C)C(=O)[C@H](CC(C)C)NC(=O)[C@H](C(C)C)N(C)C1=O`, which IC50 [3] is on record?
**A.** Its IC50 is 390 nM.

**Q.** And the IC20 [3]?
**A.** The IC20 was 100 nM.

**Q.** What about the MIC [1] of the same molecule?
**A.** The MIC was greater than 25 µg/mL.

**Q.** `CC[C@@H](C)[C@@H]1NC(=O)[C@@H]2CCCN2C(=O)[C@H](Cc2ccccc2)N(C)C(=O)[C@H](Cc2ccccc2)NC(=O)[C@H](C(C)C)N(C)C(=O)[C@@H]([C@@H](C)CC)OC(=O)[C@H](C(C)(C)O)N(C)C(=O)[C@H](CC(C)C)NC(=O)C(C(C)C)OC1=O` (stereo partly drawn) [listing 2 of 2 here] was tested. Which MIC [1] did it give?
**A.** The MIC was greater than 25 µg/mL.
